Laboratory results taken from ChEMBL document CHEMBL4706563, “Triphenylethylene analogues: Design, synthesis and evaluation of antitumor activity and topoisomerase inhibitors” (Eur J Med Chem, 2020).
Active and inactive are the calls of the source. No cut-off for these calls is given here.

Assays:
Type in all cases: functional
SK-MEL-28 = assay: Antiproliferative activity against human SK-MEL-28 cells assessed as growth inhibition at 10 uM relative to control; conditions: read-out: GI
Summary of the method: (§1)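 NCI 60 human tumour cell line panel screen. Compounds tested at a single dose and growth inhibition (%) determined for each line.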

SW-620 = assay: Antiproliferative activity against human SW-620 cells assessed as growth inhibition at 10 uM relative to control; conditions: read-out: GI; summary of the method: as §1
SR = assay: Antiproliferative activity against human SR cells assessed as growth inhibition at 10 uM relative to control; conditions: read-out: GI; summary of the method: as §1
[1] = Antiproliferative activity against human breast cancer cells; conditions: Breast cancer cell line
BT-549 = assay: Antiproliferative activity against human BT-549 cells assessed as growth inhibition at 10 uM relative to control
Summary of the method: (§2)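 Single-dose screen run by the US National Cancer Institute across its 60-human tumour cell line panel. Each compound was tested at one concentration. Percent growth inhibition was recorded for each cell line.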

OVCAR-4 = assay: Antiproliferative activity against human OVCAR-4 cells assessed as growth inhibition at 10 uM relative to control; conditions: read-out: GI; summary of the method: as §2
MCF7 = assay: Antiproliferative activity against human MCF7 cells assessed as growth inhibition at 10 uM relative to control; conditions: read-out: GI; summary of the method: as §2
SF-539 = assay: Antiproliferative activity against human SF-539 cells assessed as growth inhibition at 10 uM relative to control; conditions: read-out: GI; summary of the method: as §2
HOP-92 = assay: Antiproliferative activity against human HOP-92 cells assessed as growth inhibition at 10 uM relative to control; conditions: read-out: GI; summary of the method: as §2
HOP-62 = assay: Antiproliferative activity against human HOP-62 cells assessed as growth inhibition at 10 uM relative to control; conditions: read-out: GI; summary of the method: as §2
DU-145 = assay: Antiproliferative activity against human DU-145 cells assessed as growth inhibition at 10 uM relative to control; conditions: read-out: GI; summary of the method: as §2
A549 = assay: Antiproliferative activity against human A549 cells assessed as growth inhibition at 10 uM relative to control; conditions: read-out: GI; summary of the method: as §2
T47D = assay: Antiproliferative activity against human T47D cells assessed as growth inhibition at 10 uM relative to control; conditions: read-out: GI; summary of the method: as §1
[2] = Antiproliferative activity against human prostate cancer cells; conditions: Prostate tumor cell line
NCI-H522 = assay: Antiproliferative activity against human NCI-H522 cells assessed as growth inhibition at 10 uM relative to control; conditions: read-out: GI; summary of the method: as §2
SNB-75 = assay: Antiproliferative activity against human SNB-75 cells assessed as growth inhibition at 10 uM relative to control; conditions: read-out: GI; summary of the method: as §1
K562 = assay: Antiproliferative activity against human K562 cells assessed as growth inhibition at 10 uM relative to control; conditions: read-out: GI; summary of the method: as §2
OVCAR-3 = assay: Antiproliferative activity against human OVCAR-3 cells assessed as growth inhibition at 10 uM relative to control; conditions: read-out: GI; summary of the method: as §2
LOX IMVI = assay: Antiproliferative activity against human LOX IMVI cells assessed as growth inhibition at 10 uM relative to control; conditions: read-out: GI; summary of the method: as §2
786-0 = assay: Antiproliferative activity against human 786-0 cells assessed as growth inhibition at 10 uM relative to control; conditions: read-out: GI; summary of the method: as §2
SF-295 = assay: Antiproliferative activity against human SF-295 cells assessed as growth inhibition at 10 uM relative to control; conditions: read-out: GI; summary of the method: as §2
HCT-116 = assay: Antiproliferative activity against human HCT-116 cells assessed as growth inhibition at 10 uM relative to control; summary of the method: as §2
IGROV-1 = assay: Antiproliferative activity against human IGROV-1 cells assessed as growth inhibition at 10 uM relative to control; conditions: read-out: GI; summary of the method: as §2
EKVX = assay: Antiproliferative activity against human EKVX cells assessed as growth inhibition at 10 uM relative to control; conditions: read-out: GI; summary of the method: as §2
NCI-H460 = assay: Antiproliferative activity against human NCI-H460 cells assessed as growth inhibition at 10 uM relative to control; conditions: read-out: GI; summary of the method: as §2
Leukemia cell = assay: Antiproliferative activity against human leukemia cells
SK-MEL-5 = assay: Antiproliferative activity against human SK-MEL-5 cells assessed as growth inhibition at 10 uM relative to control; conditions: read-out: GI; summary of the method: as §1
COLO 205 = assay: Antiproliferative activity against human COLO 205 cells assessed as growth inhibition at 10 uM relative to control; conditions: read-out: GI; summary of the method: as §2
NCI-H23 = assay: Antiproliferative activity against human NCI-H23 cells assessed as growth inhibition at 10 uM relative to control; conditions: read-out: GI; summary of the method: as §2
RPMI-8226 = assay: Antiproliferative activity against human RPMI-8226 cells assessed as growth inhibition at 10 uM relative to control; conditions: read-out: GI; summary of the method: as §2
SN12C = assay: Antiproliferative activity against human SN12C cells assessed as growth inhibition at 10 uM relative to control; conditions: read-out: GI; summary of the method: as §1
[3] = Antiproliferative activity against human Melanoma cells; conditions: Melanoma cell line
U-251 = assay: Antiproliferative activity against human U251 cells assessed as growth inhibition at 10 uM relative to control; conditions: read-out: GI; summary of the method: as §1
SNB-19 = assay: Antiproliferative activity against human SNB-19 cells assessed as growth inhibition at 10 uM relative to control; conditions: read-out: GI; summary of the method: as §1
MDA-MB-435 = assay: Antiproliferative activity against human MDA-MB-435 cells assessed as growth inhibition at 10 uM relative to control; conditions: read-out: GI; summary of the method: as §2
HT-29 = assay: Antiproliferative activity against human HT29 cells assessed as growth inhibition at 10 uM relative to control; conditions: read-out: GI; summary of the method: as §2
OVCAR-8 = assay: Antiproliferative activity against human OVCAR-8 cells assessed as growth inhibition at 10 uM relative to control; conditions: read-out: GI; summary of the method: as §2
TK-10 = assay: Antiproliferative activity against human TK-10 cells assessed as growth inhibition at 10 uM relative to control; conditions: read-out: GI; summary of the method: as §1
CCRF-CEM = assay: Antiproliferative activity against human CCRF-CEM cells assessed as growth inhibition at 10 uM relative to control; conditions: read-out: GI; summary of the method: as §2
[4] = Antiproliferative activity against human renal cancer cells; conditions: Renal cancer cell line
MDA-MB-468 = assay: Antiproliferative activity against human MDA-MB-468 cells assessed as growth inhibition at 10 uM relative to control; conditions: read-out: GI; summary of the method: as §2
CAKI-1 = assay: Antiproliferative activity against human CAKI-1 cells assessed as growth inhibition at 10 uM relative to control; conditions: read-out: GI; summary of the method: as §2
MDA-MB-231 = assay: Antiproliferative activity against human MDA-MB-231 cells assessed as growth inhibition at 10 uM relative to control; conditions: read-out: GI; summary of the method: as §2
NCI-H226 = assay: Antiproliferative activity against human NCI-H226 cells assessed as growth inhibition at 10 uM relative to control; conditions: read-out: GI; summary of the method: as §2
M14 = assay: Antiproliferative activity against human M14 cells assessed as growth inhibition at 10 uM relative to control; conditions: read-out: GI; summary of the method: as §2
MOLT-4 = assay: Antiproliferative activity against human MOLT-4 cells assessed as growth inhibition at 10 uM relative to control; conditions: read-out: GI; summary of the method: as §2
Malme-3M = assay: Antiproliferative activity against human Malme-3M cells assessed as growth inhibition at 10 uM relative to control; conditions: read-out: GI; summary of the method: as §2
[5] = read-out: LC50 (the source's name)

Question: With `C/C(=C(/c1ccccc1)c1ccc(OCC(O)CNCCN2CCOCC2)cc1)c1ccccc1` (configuration not stated) as the molecule, how does the inhibition of growth at 10 µM (SK-MEL-28) read?
Answer: -86.2%

Question: And the inhibition of growth at 10 µM (SW-620)?
Answer: 51%

Question: And the inhibition of growth at 10 µM (SR)?
Answer: 99.3%

Question: And the GI50 [1]?
Answer: 3.69 µM

Question: What about the TGI [1] of the same molecule?
Answer: 9.08 µM

Question: What about the CC50 [1, 5] of the same molecule?
Answer: 29.1 µM

Question: And the “growth inhibition (GI)” value (BT-549)?
Answer: inactive

Question: And the inhibition of growth at 10 µM (OVCAR-4)?
Answer: 29.8%

Question: What about the inhibition of growth at 10 µM (MCF7) of the same molecule?
Answer: 55.4%

Question: What about the inhibition of growth at 10 µM (SF-539) of the same molecule?
Answer: 27.2%

Question: And the inhibition of growth at 10 µM (HOP-92)?
Answer: 40.9%

Question: What about the inhibition of growth at 10 µM (HOP-62) of the same molecule?
Answer: 25.1%

Question: And the inhibition of growth at 10 µM (DU-145)?
Answer: 32.2%

Question: What about the inhibition of growth at 10 µM (A549) of the same molecule?
Answer: 29.2%

Question: And the inhibition of growth at 10 µM (T47D)?
Answer: 10.7%

Question: What about the GI50 [2] of the same molecule?
Answer: 3.57 µM

Question: And the TGI [2]?
Answer: 13 µM

Question: What about the CC50 [2, 5] of the same molecule?
Answer: 38.5 µM

Question: And the inhibition of growth at 10 µM (NCI-H522)?
Answer: 55.5%

Question: And the inhibition of growth at 10 µM (SNB-75)?
Answer: 34.2%

Question: And the inhibition of growth at 10 µM (K562)?
Answer: 97.6%

Question: And the inhibition of growth at 10 µM (OVCAR-3)?
Answer: 22.1%

Question: What about the inhibition of growth at 10 µM (LOX IMVI) of the same molecule?
Answer: 81.3%

Question: And the inhibition of growth at 10 µM (786-0)?
Answer: 2.44%

Question: What about the inhibition of growth at 10 µM (SF-295) of the same molecule?
Answer: 28.8%

Question: And the “growth inhibition (GI)” value (HCT-116)?
Answer: inactive

Question: What about the inhibition of growth at 10 µM (IGROV-1) of the same molecule?
Answer: 36.6%

Question: What about the inhibition of growth at 10 µM (EKVX) of the same molecule?
Answer: 17.2%

Question: And the inhibition of growth at 10 µM (NCI-H460)?
Answer: 82.4%

Question: And the GI50 (Leukemia cell)?
Answer: 2.19 µM

Question: And the LC50 (concentration killing 50% of cells) (Leukemia cell)?
Answer: 23.9 µM

Question: What about the TGI (Leukemia cell) of the same molecule?
Answer: 5.8 µM

Question: And the inhibition of growth at 10 µM (SK-MEL-5)?
Answer: 71%

Question: What about the inhibition of growth at 10 µM (COLO 205) of the same molecule?
Answer: -64.5%

Question: And the inhibition of growth at 10 µM (NCI-H23)?
Answer: 16.8%

Question: What about the inhibition of growth at 10 µM (RPMI-8226) of the same molecule?
Answer: 79.8%

Question: What about the inhibition of growth at 10 µM (SN12C) of the same molecule?
Answer: 23.9%

Question: And the GI50 [3]?
Answer: 1.87 µM

Question: What about the LC50 [3] of the same molecule?
Answer: 8.55 µM

Question: And the TGI [3]?
Answer: 3.74 µM

Question: And the inhibition of growth at 10 µM (U-251)?
Answer: 67.4%

Question: What about the inhibition of growth at 10 µM (SNB-19) of the same molecule?
Answer: 8.8%

Question: What about the inhibition of growth at 10 µM (MDA-MB-435) of the same molecule?
Answer: -63.8%

Question: And the inhibition of growth at 10 µM (HT-29)?
Answer: 96.8%

Question: What about the inhibition of growth at 10 µM (OVCAR-8) of the same molecule?
Answer: 21.8%

Question: What about the inhibition of growth at 10 µM (TK-10) of the same molecule?
Answer: 26.5%

Question: And the inhibition of growth at 10 µM (CCRF-CEM)?
Answer: 43.5%

Question: What about the GI50 [4] of the same molecule?
Answer: 2.4 µM

Question: What about the TGI [4] of the same molecule?
Answer: 7.75 µM

Question: And the CC50 [4, 5]?
Answer: 22 µM

Question: And the inhibition of growth at 10 µM (MDA-MB-468)?
Answer: 46.9%

Question: And the inhibition of growth at 10 µM (CAKI-1)?
Answer: 32.1%

Question: And the inhibition of growth at 10 µM (MDA-MB-231)?
Answer: 70.6%

Question: What about the inhibition of growth at 10 µM (NCI-H226) of the same molecule?
Answer: 3.88%

Question: And the inhibition of growth at 10 µM (M14)?
Answer: 7.31%

Question: What about the inhibition of growth at 10 µM (MOLT-4) of the same molecule?
Answer: 59%

Question: What about the inhibition of growth at 10 µM (Malme-3M) of the same molecule?
Answer: -71.7%
